WT yeast gro inh – growth inhibition of WT strain, primary screen, mitochondrial fusion inhibitor project, WT and mutant strains, chemical genetic. mitochondrial fusion phenotypic screen. actives 2.1% (n = 190,000). inhibition, % at 10 µM; in the data active = inhibition above about 58%; tested in S. cerevisiae
ROMK mod – ROMK potassium channel modulators, primary screen, cell-based, thallium flux, MLSMR library. ATP-sensitive inward rectifier potassium channel 1 (Homo sapiens), P48048. Tet-inducible ROMK, thallium flux fluorescence; actives lie on both sides. B-score at 10 µM. actives 2% (n = 130,000). AID 1918, 2009;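 active = signal ratio slope over the read window, or its plate-corrected B-score, at least 3 SD from the plate mean, either direction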;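 also: B-score of the F/F0 ratio slope over 7 to 12 s after thallium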
Target sequence (P48048 whole entry, looked up): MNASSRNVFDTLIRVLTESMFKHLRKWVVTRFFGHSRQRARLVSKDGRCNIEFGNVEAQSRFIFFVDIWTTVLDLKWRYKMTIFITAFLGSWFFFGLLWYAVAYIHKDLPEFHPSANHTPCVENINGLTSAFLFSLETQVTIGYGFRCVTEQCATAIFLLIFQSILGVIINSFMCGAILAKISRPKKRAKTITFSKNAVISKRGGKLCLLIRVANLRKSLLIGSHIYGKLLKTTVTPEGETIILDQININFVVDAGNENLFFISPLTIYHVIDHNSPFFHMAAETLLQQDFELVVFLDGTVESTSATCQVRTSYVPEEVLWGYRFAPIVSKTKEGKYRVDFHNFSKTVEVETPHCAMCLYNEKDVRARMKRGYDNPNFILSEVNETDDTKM
Cl transport mod – KCC2 cotransporter modulators, thallium flux, primary screen, cell-based, HEK293 KCC2, FluoZin-2 fluorescence, MLSMR | actives 2.2% (n = 190,000) | Solute carrier family 12 member 5 (Homo sapiens), Q9H2X9 | B-score of Tl+ flux slope (higher = more flux/activation; lower = inhibition) at 10 µM | KCC2 cells, thallium flux FluoZin-2 fluorescence | AID 1456, 2008;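 active = thallium flux slope and its plate-corrected score both differing from the plate sample mean at a set confidence after two filtering rounds, in either direction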;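 also: slope of fluorescence scaled to starting intensity during 10 to 20 s after thallium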
Diaph act CS – compounds boosting diaphorase resazurin reduction – biochemical, uHTS, resorufin fluorescence, counter-screen for diaphorase-coupled primary assays, primary screen. Diaphorase/resazurin coupled assay, 16 min; active compounds read high; 1 = vehicle wells, 0 = NADH-free wells. activation factor at 20 µM. actives 0.005% (n = 190,000). AID 1229, 2008;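 active = diaphorase activity raised at least twofold by the compound at 20 µM; inactive = activation factor below 2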
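System – purified diaphorase enzyme from Clostridium kluyveri · Input – enzyme 0.07 U/mL final · Also added – final NADH 0.114 mM, resazurin 0.1 mM · Measured by – fluorescence of resorufin, 544 nm excitation, 590 nm emission · Timing – 16 min enzyme reaction, ambient temperature · Measure – resorufin increase flagging diaphorase activators or reducers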
Lmaj promast – Leishmania major promastigote growth inhibition, primary screen. Leishmania major promastigotes, resazurin fluorescence viability. actives 9% (n = 200,000). inhibition, % at 10 µM; in the data active = inhibition above about 50%;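 also: promastigotes grown with compound for 44 hours at 28 °C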
Diaph inh CS – diaphorase inhibitors and chemical oxidizers, primary screen, counter-screen for diaphorase-coupled primary assays, biochemical, uHTS, resorufin fluorescence | AID 1217, 2008 | actives 0.69% (n = 190,000) | diaphorase resazurin-to-resorufin fluorescence, NADH, 16 min; bacterial (C. kluyveri) enzyme, not human | inhibition, % at 20 µM;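 active = primary screen inhibition at 20 µM above a set limit, cut at about 50% in these data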;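 also: plate controls were DMSO with full reaction for no effect and wells lacking NADH for full effect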
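Test system: bacterial diaphorase enzyme (C. kluyveri); Quantity: 0.14 U/mL diaphorase, enzyme working solution; Times: reaction incubation of 16 min at room temperature; Measured by: fluorescence of resorufin formed from resazurin, Ex 544/Em 590 nm; Benchmarks: positive control minus NADH, DMSO neutral control.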
KCC2 secondary – KCC2 modulators in sodium-free buffer, confirmation, cell-based, HEK293 KCC2, thallium flux, secondary assay; normalised thallium flux (F/F0 slope) at 10 µM; AID 1713, 2009; actives 15% (n = 3,700); FluoZin2 fluorescence; active compounds read high; shares compounds with Cl transport mod;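 active = thallium flux slope above the same plate's solvent-only control mean plus 3 SD; inconclusive = the two replicate wells disagree; inactive = no significant difference from solvent-only control wells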
KCC2 bumet counter – thallium flux persisting under bumetanide in KCC2 cells, confirmation, counter-screen for KCC2 modulator project, cell-based, HEK293 KCC2, FluoZin2, secondary assay 3; shares compounds with Cl transport mod; HEK293-KCC2 + bumetanide/ouabain; active compounds read high; normalized thallium flux at 10 µM; actives 49% (n = 3,700);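 active = thallium entry rate above the same plate's blocked-transporter control wells by more than 3 SD; inconclusive = the two repeat wells disagree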;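 also: raw slope of fluorescence over initial fluorescence between 10 and 20 s after thallium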
KCC2 sec2 – KCC2 modulators without ouabain present, confirmation, cell-based, HEK293 KCC2, thallium flux, FluoZin2, secondary assay 2. shares compounds with Cl transport mod. thallium flux FluoZin2 fluorescence; actives lie on both sides; F/F0 rise rate, 10–20 s post-thallium. normalized thallium flux at 10 µM. actives 23% (n = 3,700). AID 1715, 2009;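 active = thallium flux slope more than 3 SD above or below the plate's solvent-only control mean, mostly below; inconclusive = the two repeat wells disagreed; inactive = no significant shift from solvent-only controls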;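 also: raw slope with 0.1% DMSO as baseline and bumetanide as block control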
HEK293 Tl flux – thallium flux modulation in parental HEK cells, confirmation, counter-screen for KCC2 modulator project, cell-based, counterscreen 1. HEK293 parental cells, thallium flux FluoZin2, ouabain; baseline-ratio fluorescence slope, 10–20 s after thallium. shares compounds with Cl transport mod. thallium flux rate (normalised fluorescence) at 10 µM. actives 46% (n = 3,700);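 active = thallium flux rate significantly above the same plate's solvent-only control wells, beyond their mean plus 3 SD; inconclusive = the two replicate wells gave conflicting results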
KCC2 retest ouab – KCC2 inhibitors and activators, ouabain retest, confirmation, HEK-KCC2 cells. shares compounds with Cl transport mod. HEK293-KCC2, thallium flux FluoZin2 fluorescence; bidirectional: low = inhibitor, high = activator. raw Tl+ flux slope (below DMSO = inhibition, above = activation) at 10 µM. actives 48% (n = 3,700). AID 1717, 2009;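 active = thallium flux slope beyond 3 SD from same-plate DMSO control mean in most replicates, usually higher, sometimes lower; inconclusive = repeat tests gave conflicting results; inactive = no significant difference from controls in most replicates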;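 also: slope of initial-normalized fluorescence between seconds 10 and 20 after thallium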
HEK293 Tl flux2 – native HEK Tl+ uptake effects, second counter-screen – HEK cells, counterscreen 2, counter-screen for KCC2 modulator project, confirmation. actives 33% (n = 3,700). thallium flux slope at 10 µM. shares compounds with Cl transport mod. HEK293 parental, thallium flux FluoZin-2 fluorescence slope;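 active = thallium flux slope above the same plate's solvent-control mean plus 3 SD in both duplicate wells; inconclusive = duplicate wells that disagreed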;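 also: run without ouabain in cells lacking the KCC2 cotransporter; slope of fluorescence scaled to its starting value between 10 and 20 s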
Active calls of the source: *; ? = inconclusive; . = no result given. The list is not random: actives were taken first. Their share in the collection is about 12%.

SMILES	WT yeast gro inh	ROMK mod	Cl transport mod	Diaph act CS	Lmaj promast	Diaph inh CS	KCC2 secondary	KCC2 bumet counter	KCC2 sec2	HEK293 Tl flux	KCC2 retest ouab	HEK293 Tl flux2
Cc1cccc(Nc2nnc(SCC(=O)Nc3ncc(C(F)(F)F)cc3Cl)s2)c1C	13	.	-3.6*	0.8	-4	21	0.0059	0.0052	0.024*	0.0067	?	0.01
O=C(O)c1ccccc1C(=O)NCC(O)COc1ccc(Cl)cc1 (centres undefined)	.	0.15	0.19	.	.	.	.	.	.	.	.	.
CCN(CC)CCNC(=O)c1ccc(NC(=O)c2ccc(Cl)c(S(=O)(=O)N3CCCCCC3)c2)cc1	.	.	-0.86	.	.	.	.	.	.	.	.	.
S=C(NNc1ccnc2cc(Cl)ccc12)Nc1ccccc1Cl	42	-0.042	0.24	1	42	-2	.	.	.	.	.	.
O=C(COC(=O)c1ccc(NS(=O)(=O)c2ccc(F)c(F)c2)cc1)NCC1CCCO1 (centres undefined)	-5	1	-0.58	1	-5	-3	.	.	.	.	.	.
O=C(CN1C(=O)C2C3C=CC(C3)C2C1=O)NCCN1CCCc2ccccc21 (centres undefined)	7	.	4.5*	1	-5	-3	0.0076	0.006	0.031	0.0069	0.021	0.0096
Cn1c(CNC(=O)OC(C)(C)C)n[nH]c1=S	-11	0.49	0.17	.	-9	.	.	.	.	.	.	.
NC(=S)NNC(=O)C12CC3CC(CC(C3)C1)C2	-6	-0.3	1.7	1	-7	-2	.	.	.	.	.	.
CCN(CC)C(=O)C1CC(=O)N(c2ccc(OC)cc2)C1c1ccc(OC)cc1 (centres undefined)	-6	.	-4.1*	1.1	-8	-5	0.0062	0.0057*	0.028	0.0082	0.019	0.011
O=C(/C=C/c1ccccc1)NC(=S)N1CCSCC1	-17	-0.48	9.7*	0.9	-7	14	0.022*	0.026*	?	0.018*	0.025*	0.02*
O=C1CCC(=O)N1c1ccc(NC2CCN(Cc3ccccc3)CC2)c([N+](=O)[O-])c1	3	-0.51	-5.9*	1	-3	-1	0.0072	0.0061	0.025*	?	0.024	0.011
C=CCn1c(=O)/c(=C/c2cc(OC)c(OC)c(OC)c2)s/c1=C(/C#N)c1nc2ccccc2n1C	10	.	-2.1	1	39	4	.	.	.	.	.	.
Cc1ccc2c(C)cc(=S)[nH]c2c1	15	-1.1	29*	0.9	-4	7	0.0079	0.02*	0.036	0.024*	0.03*	0.021*
CS(=O)(=O)Oc1ccc(Br)cc1/C=C1/N=C(c2ccco2)OC1=O	0	0.42	1.5	1	-5	-3	.	.	.	.	.	.
CN1CCN(C(=O)c2cc3sc4ccccc4c3s2)CC1	.	.	-2.4	.	.	.	.	.	.	.	.	.
C=CCn1c(SCC(=O)NCCc2ccccc2)nnc1C(C)NC(=O)c1cccs1 (centres undefined)	-4	.	0.14	1	0	5	.	.	.	.	.	.
O=C(NC(=S)Nc1ccc2c(c1)OCO2)c1ccc(Cl)cc1	3	0.31	8.2*	1	-8	4	0.0093	0.012*	0.039	?	0.026*	0.012
Cc1nc(-c2nc(-c3c(C(=O)NNC(=O)c4ccc(Cl)cc4)noc3C)cs2)cs1	.	1.3	103*	.	.	.	0.043*	0.15*	0.042	?	0.092*	0.021*
O=C1CCN(C(=O)c2ccc(Cl)cc2)N1	-1	0.39	-3.3*	0.9	-4	13	0.01	0.006	0.032	0.0081	0.019	0.011
O=C(O)CC(NC(=O)Cc1ccc(Cl)cc1)c1ccco1 (centres undefined)	1	0.22	-3.4*	0.9	-4	11	0.018	0.0042	0.031	0.0077	0.016	0.011
Cc1nnc(NC(=O)CSc2ncnc3c2cnn3-c2ccccc2C)s1	33	.	-1.9	1	-5	-2	.	.	.	.	.	.
N#Cc1cc([N+](=O)[O-])cnc1NCC(O)CO (centres undefined)	-14	.	0.058	0.9	-3	6	.	.	.	.	.	.
COc1ccc(C2(O)CCN(Cc3nnnn3Cc3ccc(F)cc3)CC2)cc1	-6	.	0.18	0.8	22	17	.	.	.	.	.	.
CCOC(=O)N=Nc1c(O)n(Cc2ccccc2)c2ccccc12	9	-0.68	6.9*	0.9	0	7	0.0057	0.013*	0.034	0.012*	0.023	0.014*
CCOc1ccc(C(=O)NC(C)(C)CC)cc1	-6	.	1.9	0.9	-3	8	.	.	.	.	.	.
